Test results as given in ChEMBL document CHEMBL1127574, “Design and synthesis of ellipticinium salts and 1,2-dihydroellipticines with high selectivities against human CNS cancers in vitro” (1994).

Legend:
Format in all cases: functional
HOP-62 = assay: Tested in vitro for cytotoxicity in HOP-62 cell line of Non-Small Cell Lung Cancer; conditions: Homo sapiens, read-out: Log TGI (converted)
How it was run: (§1)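 Compounds dissolved in DMSO, then diluted 500-fold into aqueous medium. The resulting aqueous solutions or suspensions were added to the cultured human tumour cell lines, and the cells were exposed for 48 h. Growth was read colorimetrically in one of two ways: a metabolic assay in which viable cells reduce a tetrazolium salt to a formazan dye, or a protein stain for total cellular protein.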

Malme-3M [1] = assay: Tested in vitro for cytotoxicity in MALME-3M cell line of Melanoma; conditions: Homo sapiens, read-out: Log TGI (converted); how it was run: as §1
NCI-H522 = assay: Tested in vitro for cytotoxicity in NCI-H522 cell line of Non-Small Cell Lung Cancer; conditions: Homo sapiens, read-out: Log TGI (converted); how it was run: as §1
SF-539 = assay: Tested in vitro for cytotoxicity in SF-539 cell line of CNS Cancer; conditions: Homo sapiens, read-out: Log TGI (converted); how it was run: as §1
KM-20L2 = assay: Tested in vitro for cytotoxicity in KM20L2 cell line of Colon Cancer; conditions: Homo sapiens, read-out: Log TGI (converted)
How it was run: (§2)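 Compound DMSO solutions diluted 500-fold into aqueous medium; the resulting solutions or suspensions were added to cultured human tumor cells for 48 h. Growth was read colorimetrically, either by tetrazolium reduction to formazan by viable cells or by a protein stain for total cellular protein.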

NCI-H460 = assay: Tested in vitro for cytotoxicity in NCI-H460 cell line of Non-Small Cell Lung Cancer; conditions: Homo sapiens, read-out: Log TGI (converted); how it was run: as §1
UACC-257 = assay: Tested in vitro for cytotoxicity in UACC-257 cell line of Melanoma; conditions: Homo sapiens, read-out: Log TGI (converted)
How it was run: (§3)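 Compounds dissolved in DMSO and diluted 500-fold into aqueous medium; aliquots of the resulting solutions or suspensions added to cultured human tumor cells for 48 h. Growth read colorimetrically, either by tetrazolium reduction to formazan by viable cells or by protein staining of total cellular protein.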

XF498 = assay: Tested in vitro for cytotoxicity in XF498 cell line of CNS Cancer; conditions: Homo sapiens, read-out: Log TGI (converted); how it was run: as §2
HCC 2998 = assay: Tested in vitro for cytotoxicity in HCC2998 cell line of Colon Cancer; conditions: Homo sapiens, read-out: Log TGI (converted); how it was run: as §1
KM12 = assay: Tested in vitro for cytotoxicity in KM12 cell line of Colon Cancer; conditions: Homo sapiens, read-out: Log TGI (converted); how it was run: as §1
OVCAR-5 = assay: Tested in vitro for cytotoxicity in OVCAR-5 cell line of Ovarian Cancer; conditions: Homo sapiens, read-out: Log TGI (converted); how it was run: as §1
SNB-75 = assay: Tested in vitro for cytotoxicity in SNB-75 cell line of CNS Cancer; conditions: Homo sapiens, read-out: Log TGI (converted); how it was run: as §3
786-0 = assay: Tested in vitro for cytotoxicity in 786-0 cell line of Renal cancer; conditions: Homo sapiens, read-out: Log TGI (converted); how it was run: as §1
DMS-114 [2] = assay: Tested in vitro for cytotoxicity in DMS114 cell line of Small Cell Lung Cancer; conditions: Homo sapiens, read-out: Log TGI (converted); how it was run: as §1
SNB-19 = assay: Tested in vitro for cytotoxicity in SNB-19 cell line of CNS Cancer; conditions: Homo sapiens, read-out: Log TGI (converted); how it was run: as §2
U-251 = assay: Tested in vitro for cytotoxicity in U251 cell line of CNS Cancer; conditions: Homo sapiens, read-out: Log TGI (converted); how it was run: as §3
COLO 205 [3] = assay: Tested in vitro for cytotoxicity in COLO 205 cell line of Colon Cancer; conditions: Homo sapiens, read-out: Log TGI (converted); how it was run: as §1
DMS-114 [4] = assay: Tested in vitro for cytotoxicity in DMS114 cell lines; conditions: Homo sapiens; how it was run: as §1
COLO 205 [5] = assay: Tested in vitro for cytotoxicity in COLO 205 cell lines; conditions: Homo sapiens; how it was run: as §1
CAKI-1 = assay: Tested in vitro for cytotoxicity in CAKI-1 cell lines; conditions: Homo sapiens; how it was run: as §1
ACHN = assay: Tested in vitro for cytotoxicity in ACHN cell line of Renal cancer; conditions: Homo sapiens, read-out: Log TGI (converted); how it was run: as §1
HCT-15 = assay: Tested in vitro for cytotoxicity in HCT-15 cell line of Colon Cancer; conditions: Homo sapiens, read-out: Log TGI (converted); how it was run: as §1
SW-620 = assay: Tested in vitro for cytotoxicity in SW-620 cell line of Colon Cancer; conditions: Homo sapiens, read-out: Log TGI (converted); how it was run: as §3
UO-31 = assay: Tested in vitro for cytotoxicity in UO-31 cell line of Renal cancer; conditions: Homo sapiens, read-out: Log TGI (converted); how it was run: as §3
IGROV-1 = assay: Tested in vitro for cytotoxicity in IGROV1 cell line of Ovarian Cancer; conditions: Homo sapiens, read-out: Log TGI (converted); how it was run: as §1
Malme-3M [6] = assay: Tested in vitro for cytotoxicity in MALME-3M; conditions: Homo sapiens; how it was run: as §1
A549 = assay: Tested in vitro for cytotoxicity in A549/ATCC cell lines; conditions: Homo sapiens; how it was run: as §1
LXFL 529 = assay: Tested in vitro for cytotoxicity in LXFL-529 cell line of Non-Small Cell Lung Cancer; conditions: Homo sapiens, read-out: Log TGI (converted); how it was run: as §1
SF-268 = assay: Tested in vitro for cytotoxicity in SF-268 cell lines; conditions: Homo sapiens; how it was run: as §1
OVCAR-8 = assay: Tested in vitro for cytotoxicity in OVCAR-8 cell line of Ovarian Cancer; conditions: Homo sapiens, read-out: Log TGI (converted); how it was run: as §1
SK-MEL-5 = assay: Tested in vitro for cytotoxicity in SK-MEL-5 cell line of Melanoma; conditions: Homo sapiens, read-out: Log TGI (converted); how it was run: as §3

COc1ccc2[nH]c3c(C)c4cc[n+](C)cc4c(C)c3c2c1
TGI (HOP-62): 6.31 µM | TGI (Malme-3M [1]): 25.1 µM | TGI (NCI-H522): 7.94 µM | TGI (SF-539): 6.31 µM | TGI (KM-20L2): > 100 µM | TGI (NCI-H460): 79.4 µM | TGI (UACC-257): > 100 µM | TGI (XF498): 10 µM | TGI (HCC 2998): 63.1 µM | TGI (KM12): 25.1 µM | TGI (OVCAR-5): > 100 µM | TGI (SNB-75): 3.16 µM | TGI (786-0): 5.01 µM | TGI (DMS-114 [2]): 6.31 µM | TGI (SNB-19): 10 µM | TGI (U-251): 5.01 µM | TGI (COLO 205 [3]): 39.8 µM | GI50 (DMS-114 [4]): 811 nM | GI50 (COLO 205 [5]): 2400 nM | GI50 (CAKI-1): 48.2 µM | TGI (ACHN): > 100 µM | TGI (HCT-15): > 100 µM | TGI (SW-620): > 100 µM | TGI (UO-31): > 100 µM | TGI (IGROV-1): > 100 µM | GI50 (Malme-3M [6]): 5.27 µM | GI50 (A549): 1520 nM | TGI (LXFL 529): 10 µM | GI50 (SF-268): 409 nM | TGI (OVCAR-8): 31.6 µM | TGI (SK-MEL-5): 20 µM
